As usually defined, the IC50 is the concentration at which inhibition is half-maximal.

In brackets after ≈: the same amount, converted by molar mass. Where only a bound is given, the exact number is not on record here.

Holding throughout (type): functional, cell-based
The test system of one experiment is MC-38. Description: In vitro antiproliferative activity against colon 38 murine adenocarcinoma. As to conditions: Mus musculus. The procedure, abridged: (§1)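 RPMI1640 with 10% FBS; seeded at 2.5×10³ cells/well for KB and colon 38, 1.25×10³ cells/well for P388; preincubated 24 h at 37 °C, 5% CO2. DMSO stocks were diluted 3-fold serially in medium, with 200 μg/mL the top dilution. Exposure was continuous for 3 days, then MTT for 1–2 h. Formazan was read in DMSO at 540/660 nm, and IC50 was taken by least squares.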

A further experiment has as its system KB. Description: Antiproliferative activity against KB human nasopharynx carcinoma in vitro. The gist of the method: as §1
The test system of the next experiment is P388. Briefly: Antiproliferative activity against P388 murine leukemia in vitro. To be noted: Mus musculus. The procedure, abridged:
as §1

With `N#Cc1ccccc1S(=O)(=O)Nc1cccc2c(C#N)c[nH]c12`, the IC50 in the experiment with MC-38 came out at 2.8 µg/mL (≈ 8.69 µM); with KB, 61 µg/mL (≈ 189 µM); in the experiment on P388 it was 14 µg/mL (≈ 43.4 µM).

As to `CS(=O)(=O)Nc1cccc(S(=O)(=O)Nc2cccc3c(Cl)c[nH]c23)c1`, the 50% inhibitory concentration (IC50) turned out to be 1.5 µg/mL (≈ 3.75 µM) in the experiment with MC-38, 26 µg/mL (≈ 65 µM) with KB and 4.8 µg/mL (≈ 12 µM) in the experiment on P388.

On to `COc1ccc(S(=O)(=O)Nc2cccc3c(C#N)c[nH]c23)cc1`, for which the IC50 in the experiment with MC-38 is 0.17 µg/mL (≈ 0.519 µM); with KB, 1.4 µg/mL (≈ 4.28 µM); in the experiment with P388, 0.17 µg/mL (≈ 0.519 µM).

Turning to `CS(=O)(=O)Nc1ccccc1S(=O)(=O)Nc1cccc2c(Cl)c[nH]c12`, the IC50 in the experiment on MC-38 is 45 µg/mL (≈ 113 µM); in the experiment with KB, 18 µg/mL (≈ 45 µM); in the experiment on P388, 18 µg/mL (≈ 45 µM).

With `N#Cc1cccc(S(=O)(=O)Nc2cccc3c(C#N)c[nH]c23)c1`, the figures for the IC50 with MC-38, in the experiment with KB and with P388 were 0.09 µg/mL (≈ 0.279 µM), 8.2 µg/mL (≈ 25.4 µM) and 0.2 µg/mL (≈ 0.62 µM), respectively.

Regarding `O=C(O)c1ccc(S(=O)(=O)Nc2cccc3c(Cl)c[nH]c23)cc1`, the IC50 with MC-38, with KB and in the experiment with P388 was greater than 100 µg/mL in each case.

As for `NC(=O)c1ccc(S(=O)(=O)Nc2cccc3c(Cl)c[nH]c23)cc1`, the results for the IC50 in the experiment on MC-38, with KB and with P388 were 0.19 µg/mL (≈ 0.543 µM), 21 µg/mL (≈ 60 µM) and 0.87 µg/mL (≈ 2.49 µM), respectively.

In the case of `CS(=O)(=O)Nc1ccc(S(=O)(=O)Nc2cccc3c(C#N)c[nH]c23)cc1`, the figures for the IC50 with MC-38, in the experiment with KB and in the experiment with P388 were 1.2 µg/mL (≈ 3.07 µM), 15 µg/mL (≈ 38.4 µM) and 3.5 µg/mL (≈ 8.96 µM), respectively.

Turning to `CS(=O)(=O)Nc1ccc(S(=O)(=O)Nc2cccc3c(Cl)c[nH]c23)cc1`, the IC50 in the experiment on MC-38 was found to be 0.26 µg/mL (≈ 0.65 µM); with KB, 12 µg/mL (≈ 30 µM); in the experiment with P388 it was 1.6 µg/mL (≈ 4 µM).

For `NS(=O)(=O)Cc1ccc(S(=O)(=O)Nc2cccc3c(Cl)c[nH]c23)cc1`, the values for the IC50 in the experiment with MC-38, with KB and in the experiment with P388 were 0.12 µg/mL (≈ 0.3 µM), 13 µg/mL (≈ 32.5 µM) and 0.15 µg/mL (≈ 0.375 µM), respectively.

For `Cc1ccc(S(=O)(=O)Nc2cccc3cc[nH]c23)cc1`, the IC50 with MC-38 was found to be 2.4 µg/mL (≈ 8.38 µM); with KB, 2.2 µg/mL (≈ 7.68 µM); in the experiment on P388, 4.3 µg/mL (≈ 15 µM).

Take `COc1ccc(S(=O)(=O)Nc2cccc3c(Cl)c[nH]c23)cc1`: the figures for the IC50 with MC-38, in the experiment with KB and in the experiment on P388 were 0.2 µg/mL (≈ 0.594 µM), 0.55 µg/mL (≈ 1.63 µM) and 0.76 µg/mL (≈ 2.26 µM), respectively.

For `Nc1ccc(S(=O)(=O)Nc2cccc3cc[nH]c23)cc1`, the IC50 is 6.1 µg/mL (≈ 21.2 µM) in the experiment on MC-38, 36 µg/mL (≈ 125 µM) in the experiment on KB and 14 µg/mL (≈ 48.7 µM) with P388.

Regarding `Nc1ccc(S(=O)(=O)Nc2cccc3c(Cl)c[nH]c23)cc1`, the half-maximal inhibitory concentration (IC50) was 0.23 µg/mL (≈ 0.715 µM) in the experiment with MC-38, 10 µg/mL (≈ 31.1 µM) in the experiment with KB and 0.81 µg/mL (≈ 2.52 µM) in the experiment with P388.

For the compound `N#Cc1ccc(S(=O)(=O)Nc2cccc3c(Cl)c[nH]c23)cc1`, the figures for the IC50 with MC-38, with KB and in the experiment on P388 were 0.13 µg/mL (≈ 0.392 µM), 11 µg/mL (≈ 33.2 µM) and 1.4 µg/mL (≈ 4.22 µM), respectively.

In the case of `COc1ccc(S(=O)(=O)Nc2cccc3cc[nH]c23)cc1`, the values for the IC50 with MC-38, with KB and in the experiment with P388 were 1.5 µg/mL (≈ 4.96 µM), 0.67 µg/mL (≈ 2.22 µM) and 1.1 µg/mL (≈ 3.64 µM), respectively.

For `O=S(=O)(Nc1cccc2cc[nH]c12)c1ccc(Cl)cc1`, the IC50 with MC-38 was determined as 7 µg/mL (≈ 22.8 µM); in the experiment on KB, 6 µg/mL (≈ 19.6 µM); with P388 it was 6 µg/mL (≈ 19.6 µM).

For the compound `CNS(=O)(=O)c1ccc(S(=O)(=O)Nc2cccc3c(Cl)c[nH]c23)cc1`, the IC50 stood at 0.24 µg/mL (≈ 0.6 µM) in the experiment with MC-38, 15 µg/mL (≈ 37.5 µM) in the experiment on KB and 0.9 µg/mL (≈ 2.25 µM) in the experiment with P388.

In the case of `N#Cc1ccc(S(=O)(=O)Nc2cccc3cc[nH]c23)cc1`, the results for the half-maximal inhibitory concentration (IC50) with MC-38, with KB and in the experiment with P388 were 1.8 µg/mL (≈ 6.05 µM), 8.5 µg/mL (≈ 28.6 µM) and 4.2 µg/mL (≈ 14.1 µM), respectively.

Turning to `N#Cc1c[nH]c2c(NS(=O)(=O)c3ccc(C(N)=O)cc3)cccc12`, the figures for the IC50 in the experiment with MC-38, in the experiment with KB and in the experiment on P388 were 0.68 µg/mL (≈ 2 µM), 15 µg/mL (≈ 44.1 µM) and 2.5 µg/mL (≈ 7.35 µM), respectively.

With `N#Cc1ccc(S(=O)(=O)Nc2cccc3c(C#N)c[nH]c23)cc1`, the 50% inhibitory concentration (IC50) in the experiment on MC-38 was found to be 0.12 µg/mL (≈ 0.372 µM); in the experiment on KB, 33 µg/mL (≈ 102 µM); in the experiment with P388, 0.53 µg/mL (≈ 1.64 µM).

Take `N#Cc1c[nH]c2c(NS(=O)(=O)c3ccc(C(=O)O)cc3)cccc12`: the IC50 in the experiment with MC-38, in the experiment with KB and in the experiment on P388 was greater than 100 µg/mL each time.

In the case of `N#Cc1c[nH]c2c(NS(=O)(=O)c3ccc(N)cc3)cccc12`, the IC50 with MC-38 was 0.28 µg/mL (≈ 0.896 µM); in the experiment on KB, 4.4 µg/mL (≈ 14.1 µM); with P388, 0.72 µg/mL (≈ 2.31 µM).

In turn, `COc1ccc(S(=O)(=O)Nc2cccnc2Nc2ccc(O)cc2)cc1` [ABT-751] registered an IC50 in the experiment on P388 of 0.32 µg/mL (≈ 0.862 µM).

As to `NS(=O)(=O)c1ccc(S(=O)(=O)Nc2cccc3c(Cl)c[nH]c23)cc1` [INDISULAM], the IC50 with MC-38 stood at 0.1 µg/mL (≈ 0.259 µM); with KB it was 4.4 µg/mL (≈ 11.4 µM); in the experiment on P388, 0.45 µg/mL (≈ 1.17 µM).

(Values after ChEMBL document CHEMBL1132278, “Discovery of novel antitumor sulfonamides targeting G1 phase of the cell cycle” (J Med Chem, 1999).)
